Source: ChEMBL document CHEMBL1122064, “Synthesis and biological evaluation of 17-[131I]iodo-9-telluraheptadecanoic acid, a potential imaging agent” (J Med Chem, 1982)

Columns and labels:
Rattus norvegicus [1] = assay: Distribution of radioactivity in Thyroid of Fischer 344 female rat after 2 hr of intravenous administration; assay type: ADME, organism-based; settings: in vivo
How it was run: (§1)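 Female Fischer 344 rats (10-12 weeks, 170-200 g) with food and water ad libitum. The 131I-labelled fatty acid was taken up in ethanol, added dropwise to stirred 6% BSA at 40 °C (final ethanol 10%), filtered, and injected into a lateral tail vein under ether. Rats were CO2-anaesthetised and killed; organs were excised, rinsed, blotted, weighed and Ge(Li)-counted. Results are mean (range) % injected dose/g.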

Rattus norvegicus [2] = assay: Distribution of radioactivity in brain of Fischer 344 female rat after 30 min of intravenous administration; assay type: ADME, organism-based; settings: in vivo, 0.5 h; how it was run: as §1
Rattus norvegicus [3] = assay: Distribution of radioactivity in liver of Fischer 344 female rat after 24 hr of intravenous administration; assay type: ADME, organism-based; settings: in vivo
How it was run: (§2)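 Female Fischer 344 rats, 10-12 weeks old, 170-200 g, fed ad libitum. The 131I-labelled fatty acid was dissolved in absolute ethanol, added dropwise to stirred 6% bovine serum albumin at 40 °C (final ethanol 10%), filtered, and injected into a lateral tail vein under ether anaesthesia. Organs were excised, rinsed, blotted and weighed, then counted by Ge(Li) analyzer as percent injected dose/g.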

Rattus norvegicus [4] = assay: Distribution of radioactivity in heart of Fischer 344 female rat after 60 min of intravenous administration; assay type: ADME, organism-based; settings: in vivo, 1 h
Rattus norvegicus [5] = assay: Distribution of radioactivity in kidneys of Fischer 344 female rat after 10 min of intravenous administration; assay type: ADME, organism-based, Kidney; settings: in vivo; how it was run: as §1
Rattus norvegicus [6] = assay: Distribution of radioactivity in brain of Fischer 344 female rat after 60 min of intravenous administration; assay type: ADME, organism-based; settings: in vivo, 1 h; how it was run: as §1
Rattus norvegicus [7] = assay: Distribution of radioactivity in Thyroid of Fischer 344 female rat after 30 min of intravenous administration; assay type: ADME, organism-based; settings: in vivo, 0.5 h; how it was run: as §1
Rattus norvegicus [8] = assay: Distribution of radioactivity in Thyroid of Fischer 344 female rat after 24 hr of intravenous administration; assay type: ADME, organism-based; settings: in vivo; how it was run: as §1
Rattus norvegicus [9] = assay: Distribution of radioactivity in lungs of Fischer 344 female rat after 2 min of intravenous administration; assay type: ADME, organism-based, Lung; settings: in vivo; how it was run: as §2
Rattus norvegicus [10] = assay: Distribution of radioactivity in Thyroid of Fischer 344 female rat after 6 hr of intravenous administration; assay type: ADME, organism-based; settings: in vivo; how it was run: as §1
Rattus norvegicus [11] = assay: Distribution of radioactivity in Thyroid of Fischer 344 female rat after 4 days of intravenous administration; assay type: ADME, organism-based; settings: in vivo, 96 h; how it was run: as §1
Rattus norvegicus [12] = assay: Distribution of radioactivity in kidneys of Fischer 344 female rat after 2 hr of intravenous administration; assay type: ADME, organism-based, Kidney; settings: in vivo; how it was run: as §1
Rattus norvegicus [13] = assay: Distribution of radioactivity in blood of Fischer 344 female rat after 7 days of intravenous administration; assay type: ADME, organism-based; settings: in vivo, 168 h; how it was run: as §1
Rattus norvegicus [14] = assay: Distribution of radioactivity in lungs of Fischer 344 female rat after 6 hr of intravenous administration; assay type: ADME, organism-based, Lung; settings: in vivo; how it was run: as §2
Rattus norvegicus [15] = assay: Distribution of radioactivity in lungs of Fischer 344 female rat after 30 min of intravenous administration; assay type: ADME, organism-based, Lung; settings: in vivo, 0.5 h
How it was run: (§3)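 Female Fischer 344 rats, 10-12 weeks, 170-200 g, fed ad libitum. The labelled fatty acid was given in 6% bovine serum albumin via a lateral tail vein under ether anaesthesia. Rats were killed by CO2 anaesthesia and cervical fracture; organs were excised, rinsed, blotted, weighed and counted by Ge(Li) analyzer. Results are mean percent injected dose/g with range.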

Rattus norvegicus [16] = assay: Distribution of radioactivity in brain of Fischer 344 female rat after 6 hr of intravenous administration; assay type: ADME, organism-based; settings: in vivo; how it was run: as §1
Rattus norvegicus [17] = assay: Distribution of radioactivity in blood of Fischer 344 female rat after 30 min of intravenous administration; assay type: ADME, organism-based; settings: in vivo, 0.5 h
Rattus norvegicus [18] = assay: Distribution of radioactivity in liver of Fischer 344 female rat after 7 of days intravenous administration; assay type: ADME, organism-based; settings: in vivo; how it was run: as §2
Rattus norvegicus [19] = assay: Distribution of radioactivity in lungs of Fischer 344 female rat after 7 days of intravenous administration; assay type: ADME, organism-based, Lung; settings: in vivo, 168 h; how it was run: as §2
Rattus norvegicus [20] = assay: Distribution of radioactivity in brain of Fischer 344 female rat after 4 days of intravenous administration; assay type: ADME, organism-based; settings: in vivo, 96 h; how it was run: as §1
Rattus norvegicus [21] = assay: Distribution of radioactivity in heart of Fischer 344 female rat after 7 days of intravenous administration; assay type: ADME, organism-based; settings: in vivo, 168 h; how it was run: as §1
Rattus norvegicus [22] = assay: Distribution of radioactivity in blood of Fischer 344 female rat after 60 min of intravenous administration; assay type: ADME, organism-based; settings: in vivo, 1 h
Rattus norvegicus [23] = assay: Distribution of radioactivity in liver of Fischer 344 female rat after 2 hr of intravenous administration; assay type: ADME, organism-based; settings: in vivo; how it was run: as §1
Rattus norvegicus [24] = assay: Distribution of radioactivity in blood of Fischer 344 female rat after 2 hr of intravenous administration; assay type: ADME, organism-based; settings: in vivo; how it was run: as §1
Rattus norvegicus [25] = assay: Distribution of radioactivity in kidneys of Fischer 344 female rat after 2 min of intravenous administration; assay type: ADME, organism-based, Kidney; settings: in vivo; how it was run: as §1
Rattus norvegicus [26] = assay: Distribution of radioactivity in lungs of Fischer 344 female rat after 24 hr of intravenous administration; assay type: ADME, organism-based, Lung; settings: in vivo; how it was run: as §2
Rattus norvegicus [27] = assay: Distribution of radioactivity in blood of Fischer 344 female rat after 6 hr of intravenous administration; assay type: ADME, organism-based; settings: in vivo; how it was run: as §1
Rattus norvegicus [28] = assay: Distribution of radioactivity in liver of Fischer 344 female rat after 10 min of intravenous administration; assay type: ADME, organism-based; settings: in vivo; how it was run: as §1
Rattus norvegicus [29] = assay: Distribution of radioactivity in heart of Fischer 344 female rat after 30 min of intravenous administration; assay type: ADME, organism-based; settings: in vivo, 0.5 h
Rattus norvegicus [30] = assay: Distribution of radioactivity in blood of Fischer 344 female rat after 2 min of intravenous administration; assay type: ADME, organism-based; settings: in vivo; how it was run: as §1
Rattus norvegicus [31] = assay: Distribution of radioactivity in liver of Fischer 344 female rat after 60 min of intravenous administration; assay type: ADME, organism-based; settings: in vivo, 1 h; how it was run: as §3

O=C(O)CCCCCCCC[Te]CCCCCCCC[131I]
Distribution of radioactivity (Rattus norvegicus [1]): 166 dose g-1 | Distribution of radioactivity (Rattus norvegicus [2]): 0.06 dose g-1 | Distribution of radioactivity (Rattus norvegicus [3]): 0.13 dose g-1 | Distribution of radioactivity (Rattus norvegicus [4]): 1.86 dose g-1 | Distribution of radioactivity (Rattus norvegicus [5]): 1.14 dose g-1 | Distribution of radioactivity (Rattus norvegicus [6]): 0.05 dose g-1 | Distribution of radioactivity (Rattus norvegicus [7]): 41.9 dose g-1 | Distribution of radioactivity (Rattus norvegicus [8]): 475 dose g-1 | Distribution of radioactivity (Rattus norvegicus [9]): 1.4 dose g-1 | Distribution of radioactivity (Rattus norvegicus [10]): 184 dose g-1 | Distribution of radioactivity (Rattus norvegicus [11]): 226 dose g-1 | Distribution of radioactivity (Rattus norvegicus [12]): 0.54 dose g-1 | Distribution of radioactivity (Rattus norvegicus [13]): 0.009 dose g-1 | Distribution of radioactivity (Rattus norvegicus [14]): 0.48 dose g-1 | Distribution of radioactivity (Rattus norvegicus [15]): 0.85 dose g-1 | Distribution of radioactivity (Rattus norvegicus [16]): 0.03 dose g-1 | Distribution of radioactivity (Rattus norvegicus [17]): 0.72 dose g-1 | Distribution of radioactivity (Rattus norvegicus [18]): 0.014 dose g-1 | Distribution of radioactivity (Rattus norvegicus [19]): 0.031 dose g-1 | Distribution of radioactivity (Rattus norvegicus [20]): < 0.007 dose g-1 | Distribution of radioactivity (Rattus norvegicus [21]): 0.016 dose g-1 | Distribution of radioactivity (Rattus norvegicus [22]): 0.64 dose g-1 | Distribution of radioactivity (Rattus norvegicus [23]): 1.02 dose g-1 | Distribution of radioactivity (Rattus norvegicus [24]): 0.61 dose g-1 | Distribution of radioactivity (Rattus norvegicus [25]): 1.36 dose g-1 | Distribution of radioactivity (Rattus norvegicus [26]): 0.18 dose g-1 | Distribution of radioactivity (Rattus norvegicus [27]): 0.44 dose g-1 | Distribution of radioactivity (Rattus norvegicus [28]): 3.23 dose g-1 | Distribution of radioactivity (Rattus norvegicus [29]): 1.78 dose g-1 | Distribution of radioactivity (Rattus norvegicus [30]): 1.28 dose g-1 | Distribution of radioactivity (Rattus norvegicus [31]): 1.16 dose g-1
